Source: ChEMBL document CHEMBL5661979, “Pharmacological inhibition of BMK1 suppresses tumor growth through promyelocytic leukemia protein” (Cancer Cell, 2010)
Activity calls are given as the source filed them. No cut-off for these calls is given here.

What was measured:
[1] = Inhibition of HGK/MINK/TNIK in human HeLa cells lysate at 50 uM pre incubated for 15 mins followed by ADP acyl phosphate probe addition and measured after 10 mins by LC-MS/MS analysis relative to control; settings: 25 min, condition cancer
[2] = target: Serine/threonine-protein kinase LATS2 (Homo sapiens) (UniProt Q9NRM7); experiment: Inhibition of LATS2 in human HeLa cells lysate at 2 uM pre incubated for 15 mins followed by ADP acyl phosphate probe addition and measured after 10 mins by LC-MS/MS analysis relative to control; type: subcellular; settings: time 25.0 min
Sequence of Serine/threonine-protein kinase LATS2 (Homo sapiens) (Q9NRM7 whole entry): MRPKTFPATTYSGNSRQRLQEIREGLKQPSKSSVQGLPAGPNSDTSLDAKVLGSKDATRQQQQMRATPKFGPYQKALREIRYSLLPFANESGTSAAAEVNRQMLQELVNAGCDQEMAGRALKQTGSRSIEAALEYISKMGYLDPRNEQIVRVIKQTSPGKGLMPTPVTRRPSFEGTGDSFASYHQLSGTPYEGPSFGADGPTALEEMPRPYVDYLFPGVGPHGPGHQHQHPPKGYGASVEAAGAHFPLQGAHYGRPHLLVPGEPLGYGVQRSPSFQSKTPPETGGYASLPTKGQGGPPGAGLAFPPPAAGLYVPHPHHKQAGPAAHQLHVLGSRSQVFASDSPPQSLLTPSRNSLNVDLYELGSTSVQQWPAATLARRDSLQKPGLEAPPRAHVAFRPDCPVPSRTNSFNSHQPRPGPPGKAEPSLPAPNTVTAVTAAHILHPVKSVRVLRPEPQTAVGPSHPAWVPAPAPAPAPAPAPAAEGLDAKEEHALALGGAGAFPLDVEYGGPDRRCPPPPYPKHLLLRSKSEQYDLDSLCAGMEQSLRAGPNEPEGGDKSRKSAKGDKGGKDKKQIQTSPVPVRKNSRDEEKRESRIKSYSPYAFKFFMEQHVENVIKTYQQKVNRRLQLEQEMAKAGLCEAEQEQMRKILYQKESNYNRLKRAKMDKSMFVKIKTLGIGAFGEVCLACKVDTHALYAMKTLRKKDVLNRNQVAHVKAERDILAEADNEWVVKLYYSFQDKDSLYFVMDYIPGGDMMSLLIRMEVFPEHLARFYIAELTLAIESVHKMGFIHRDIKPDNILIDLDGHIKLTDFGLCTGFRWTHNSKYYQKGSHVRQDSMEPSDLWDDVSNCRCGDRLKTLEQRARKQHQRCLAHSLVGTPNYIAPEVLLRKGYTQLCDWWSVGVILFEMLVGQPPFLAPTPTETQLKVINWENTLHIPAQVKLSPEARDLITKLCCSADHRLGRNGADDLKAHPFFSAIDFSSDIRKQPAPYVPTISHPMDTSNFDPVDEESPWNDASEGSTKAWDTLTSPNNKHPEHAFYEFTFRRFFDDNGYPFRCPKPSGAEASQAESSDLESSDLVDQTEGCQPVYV

[3] = target: T1, Phosphatidylinositol 5-phosphate 4-kinase type-2 alpha (Homo sapiens) (UniProt P48426); experiment: Inhibition of PIP5K2A LIP site in human HeLa cells lysate at 2 uM pre incubated for 15 mins followed by ADP acyl phosphate probe addition and measured after 10 mins by LC-MS/MS analysis relative to control; type: subcellular; settings: time 25.0 min
T1 sequence (whole entry): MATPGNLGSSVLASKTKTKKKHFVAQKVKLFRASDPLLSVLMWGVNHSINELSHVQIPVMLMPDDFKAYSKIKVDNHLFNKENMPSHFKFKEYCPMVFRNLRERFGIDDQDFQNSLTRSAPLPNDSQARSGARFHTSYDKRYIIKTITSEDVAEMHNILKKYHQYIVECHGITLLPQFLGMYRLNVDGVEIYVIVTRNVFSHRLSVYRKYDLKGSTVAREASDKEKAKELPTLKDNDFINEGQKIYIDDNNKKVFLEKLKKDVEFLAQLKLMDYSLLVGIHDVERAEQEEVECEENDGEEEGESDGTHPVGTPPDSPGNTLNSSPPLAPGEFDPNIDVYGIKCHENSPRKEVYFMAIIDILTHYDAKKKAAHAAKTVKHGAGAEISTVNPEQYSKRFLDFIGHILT

[4] = target: T2, Dual specificity mitogen-activated protein kinase kinase 6 (Homo sapiens) (UniProt P52564); experiment: Inhibition of MAP2K6 in human HeLa cells lysate at 2 uM pre incubated for 15 mins followed by ATP acyl phosphate probe addition and measured after 10 mins by LC-MS/MS analysis relative to control; type: subcellular; settings: time 25.0 min
T2 sequence (whole entry): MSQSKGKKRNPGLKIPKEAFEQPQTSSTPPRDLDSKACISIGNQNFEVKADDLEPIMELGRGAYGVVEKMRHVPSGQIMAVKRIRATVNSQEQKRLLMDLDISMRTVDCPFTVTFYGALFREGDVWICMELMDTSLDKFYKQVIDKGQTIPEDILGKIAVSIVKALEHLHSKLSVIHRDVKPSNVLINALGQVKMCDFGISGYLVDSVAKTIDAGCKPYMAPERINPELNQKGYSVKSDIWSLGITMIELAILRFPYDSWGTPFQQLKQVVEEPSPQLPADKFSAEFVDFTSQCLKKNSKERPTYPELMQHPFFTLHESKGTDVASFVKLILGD

[5] = target: Serine/threonine-protein kinase mTOR (Homo sapiens, UniProt P42345); experiment: Inhibition of FRAP in human HeLa cells lysate at 2 uM pre incubated for 15 mins followed by ATP acyl phosphate probe addition and measured after 10 mins by LC-MS/MS analysis relative to control; type: subcellular; settings: time 25.0 min
[6] = target: Calcium/calmodulin-dependent protein kinase type II subunit gamma (Homo sapiens, UniProt Q13555); experiment: Inhibition of CAMK2g in human HeLa cells lysate pre incubated for 15 mins followed by ATP acyl phosphate probe addition and measured after 10 mins by LC-MS/MS analysis; type: subcellular
Sequence of Calcium/calmodulin-dependent protein kinase type II subunit gamma (Q13555 whole entry, the tested form may be a part): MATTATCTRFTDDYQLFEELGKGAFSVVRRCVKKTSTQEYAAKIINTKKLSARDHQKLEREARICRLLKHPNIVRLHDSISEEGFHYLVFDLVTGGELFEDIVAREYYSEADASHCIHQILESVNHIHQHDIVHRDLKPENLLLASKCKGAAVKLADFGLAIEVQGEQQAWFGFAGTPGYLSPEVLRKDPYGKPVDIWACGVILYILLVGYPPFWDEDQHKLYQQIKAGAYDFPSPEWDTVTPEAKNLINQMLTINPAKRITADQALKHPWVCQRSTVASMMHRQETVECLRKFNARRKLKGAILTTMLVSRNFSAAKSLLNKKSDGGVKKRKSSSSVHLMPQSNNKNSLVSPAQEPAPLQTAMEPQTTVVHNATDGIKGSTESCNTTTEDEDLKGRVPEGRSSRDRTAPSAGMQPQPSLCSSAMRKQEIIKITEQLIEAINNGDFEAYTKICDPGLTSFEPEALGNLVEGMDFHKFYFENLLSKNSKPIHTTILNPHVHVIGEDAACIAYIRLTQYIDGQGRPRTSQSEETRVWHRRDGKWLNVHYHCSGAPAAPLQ
Procedure, shortened: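 KiNativ profiling in HeLa lysate (5 mg/mL total protein). Lysate incubated 15 min with inhibitor at 50, 10, 2, 0.8 or 0 μM. ATP or ADP acylphosphate probe then added (5 μM final) and reacted 10 min. Reaction stopped with urea and analysed by targeted MS, using up to four fragment ions per kinase peptide-probe conjugate. % inhibition taken against untreated lysate. Run in duplicate.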

A549 = experiment: Antitumor activity against human A549 cells xenografted in NOD/SCID mouse assessed as increase in p21 protein expression level at 50 mg/kg, ip administered twice a day for 2 days by Western blot analysis; type: functional, organism-based; settings: time 2.0 day
Procedure, shortened: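 A549 cells (1×10^6, in DMEM) were injected s.c. into the right flank of 6-week-old Nod/Scid mice. On day 21, mice received 50 mg/kg twice daily or carrier; 2 per group. After 2 days, tumors were homogenized in E1A buffer. Western blot read BMK1 activation (mobility shift) and p21, quantified by densitometry normalized to GAPDH.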

[7] = Inhibition of KHS1/2 in human HeLa cells lysate pre incubated for 15 mins followed by ATP acyl phosphate probe addition and measured after 10 mins by LC-MS/MS analysis; type: subcellular
[8] = Inhibition of MAP3K5/MAP3K6/MAP3K15 in human HeLa cells lysate at 10 uM pre incubated for 15 mins followed by ATP acyl phosphate probe addition and measured after 10 mins by LC-MS/MS analysis relative to control; settings: 25 min, condition cancer
[9] = target: Serine/threonine-protein kinase PLK1 (Homo sapiens, UniProt P53350); experiment: Inhibition of PLK1 in human HeLa cells lysate at 10 uM pre incubated for 15 mins followed by ADP acyl phosphate probe addition and measured after 10 mins by LC-MS/MS analysis relative to control; type: subcellular; settings: time 25.0 min
Sequence of Serine/threonine-protein kinase PLK1 (P53350 whole entry): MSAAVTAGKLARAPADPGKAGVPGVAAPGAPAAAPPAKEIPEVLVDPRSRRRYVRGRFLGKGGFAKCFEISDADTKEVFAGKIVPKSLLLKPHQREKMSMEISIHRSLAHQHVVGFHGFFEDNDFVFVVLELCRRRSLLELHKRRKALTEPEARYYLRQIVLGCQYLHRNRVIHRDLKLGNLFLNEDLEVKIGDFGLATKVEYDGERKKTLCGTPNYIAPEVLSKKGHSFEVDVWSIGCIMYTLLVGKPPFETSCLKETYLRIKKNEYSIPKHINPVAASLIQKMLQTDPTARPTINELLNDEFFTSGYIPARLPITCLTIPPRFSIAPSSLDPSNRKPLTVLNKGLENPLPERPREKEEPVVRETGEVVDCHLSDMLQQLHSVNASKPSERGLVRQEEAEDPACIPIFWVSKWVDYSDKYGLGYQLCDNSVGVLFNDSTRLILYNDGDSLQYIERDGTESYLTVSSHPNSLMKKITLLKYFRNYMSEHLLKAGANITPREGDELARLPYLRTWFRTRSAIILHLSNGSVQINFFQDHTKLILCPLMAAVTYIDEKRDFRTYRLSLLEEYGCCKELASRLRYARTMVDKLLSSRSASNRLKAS

[10] = target: Serine/threonine-protein kinase 3/4 (Homo sapiens) (UniProt Q13043+Q13188); experiment: Inhibition of MST1/2 in human HeLa cells lysate at 2 uM pre incubated for 15 mins followed by ADP acyl phosphate probe addition and measured after 10 mins by LC-MS/MS analysis relative to control; type: subcellular; settings: time 25.0 min
Sequence of Serine/threonine-protein kinase 3/4 (Homo sapiens) (Q13043 whole entry, looked up): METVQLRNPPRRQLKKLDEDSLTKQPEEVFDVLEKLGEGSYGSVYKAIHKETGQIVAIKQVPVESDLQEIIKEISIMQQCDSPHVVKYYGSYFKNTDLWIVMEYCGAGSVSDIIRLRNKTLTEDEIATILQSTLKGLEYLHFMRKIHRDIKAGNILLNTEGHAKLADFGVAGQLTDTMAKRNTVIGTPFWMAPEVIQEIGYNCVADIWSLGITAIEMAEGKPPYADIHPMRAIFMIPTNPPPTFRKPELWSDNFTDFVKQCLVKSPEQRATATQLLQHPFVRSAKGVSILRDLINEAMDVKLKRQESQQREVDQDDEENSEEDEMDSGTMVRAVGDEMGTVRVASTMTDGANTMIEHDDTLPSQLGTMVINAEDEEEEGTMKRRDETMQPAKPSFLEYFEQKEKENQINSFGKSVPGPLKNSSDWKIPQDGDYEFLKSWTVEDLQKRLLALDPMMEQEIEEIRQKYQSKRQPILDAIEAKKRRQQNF
Sequence of Serine/threonine-protein kinase 3/4 (Homo sapiens) (Q13188 whole entry, looked up): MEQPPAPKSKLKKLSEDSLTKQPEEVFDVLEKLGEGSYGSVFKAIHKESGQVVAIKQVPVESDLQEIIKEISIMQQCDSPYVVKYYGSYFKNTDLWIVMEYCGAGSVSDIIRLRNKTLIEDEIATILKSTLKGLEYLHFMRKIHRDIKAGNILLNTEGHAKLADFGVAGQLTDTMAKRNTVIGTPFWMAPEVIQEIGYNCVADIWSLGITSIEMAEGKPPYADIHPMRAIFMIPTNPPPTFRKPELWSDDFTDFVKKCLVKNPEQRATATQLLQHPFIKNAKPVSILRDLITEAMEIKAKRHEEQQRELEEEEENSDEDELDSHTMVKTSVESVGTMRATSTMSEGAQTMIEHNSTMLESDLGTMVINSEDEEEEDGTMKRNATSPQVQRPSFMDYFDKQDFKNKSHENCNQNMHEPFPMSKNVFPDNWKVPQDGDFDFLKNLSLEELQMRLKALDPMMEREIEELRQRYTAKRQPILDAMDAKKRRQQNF

[11] = target: T3, Non-receptor tyrosine-protein kinase TNK1 (Homo sapiens) (UniProt Q13470); experiment: Inhibition of TNK1 in human HeLa cells lysate at 50 uM pre incubated for 15 mins followed by ADP acyl phosphate probe addition and measured after 10 mins by LC-MS/MS analysis relative to control; type: subcellular; settings: time 25.0 min
T3 sequence (whole entry): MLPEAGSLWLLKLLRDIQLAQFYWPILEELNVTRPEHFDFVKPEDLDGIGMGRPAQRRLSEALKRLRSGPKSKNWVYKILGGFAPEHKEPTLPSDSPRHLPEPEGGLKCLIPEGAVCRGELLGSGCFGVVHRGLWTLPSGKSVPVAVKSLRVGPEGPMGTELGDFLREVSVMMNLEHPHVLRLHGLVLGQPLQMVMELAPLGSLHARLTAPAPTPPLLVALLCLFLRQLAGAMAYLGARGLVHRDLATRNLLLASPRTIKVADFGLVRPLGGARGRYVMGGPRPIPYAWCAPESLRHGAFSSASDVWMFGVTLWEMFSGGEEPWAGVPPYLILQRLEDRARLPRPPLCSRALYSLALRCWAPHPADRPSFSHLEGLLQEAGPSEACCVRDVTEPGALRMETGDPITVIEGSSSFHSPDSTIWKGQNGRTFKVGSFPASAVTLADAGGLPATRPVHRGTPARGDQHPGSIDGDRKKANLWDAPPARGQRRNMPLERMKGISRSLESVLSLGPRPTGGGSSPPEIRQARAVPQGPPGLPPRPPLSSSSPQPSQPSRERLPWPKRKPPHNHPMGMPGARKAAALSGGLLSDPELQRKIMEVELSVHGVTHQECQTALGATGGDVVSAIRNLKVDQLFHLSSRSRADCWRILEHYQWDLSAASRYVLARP

CCOc1cc(N2CCC(O)CC2)ccc1Nc1ncc2c(n1)N(C)c1ccccc1C(=O)N2C
inhibition at 50 µM [1]: -31.5% | inhibition [2]: -4% | inhibition [3]: 5.5% | inhibition [4]: -4% | inhibition [5]: 4.6% | IC50 [6]: > 50 µM | Activity (A549): Active | IC50 [7]: > 50 µM | inhibition at 10 µM [8]: 1.4% | inhibition [9]: -0.6% | inhibition [10]: -1.2% | inhibition [11]: 82.2%
